STAT3 inh: IL-6 driven STAT3 reporter inhibitors, primary screen, U3A cells, luciferase, luminescence, MLSCN library; inhibition, % at 5.5 µM; IL-6 STAT3-luciferase reporter; host cell line lacks STAT1; hit rate 0.89% among 190,000;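 active = inhibition above the mean inhibition across all screened compounds plus 3 SD, cut at about 44% in these data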;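 note: 0% = DMSO only wells and 100% = 100 µM nifuroxazide control wells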
NF-kB neuron act: activators of NF-kB expression in neurons, primary screen, cell-based, HTS. human neuronal cells, NF-kB reporter expression; hits give high values. fold change at 12.5 µM. hit rate 1.6% among 190,000. AID 1239, 2008; in the data active = fold change above about 3.3
APP 5'UTR act: activators of APP 5'UTR luciferase reporter, primary screen, SH-SY5Y cells; SH-SY5Y APP 5'UTR luciferase reporter, luminescence; zero percent = DMSO vehicle wells; activation, % at 2 µM; hit rate 1% among 190,000;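 active = activation above a set limit, based on mean plus 3 SD of controls, cut at about 140% in these data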
STAT1 inh: STAT1 signaling inhibitors, primary screen, cell-based, HTS, luciferase reporter. inhibition, % at 5.5 µM. AID 920, 2007. NIH 3T3 STAT1-luciferase reporter, IFN-gamma, luminescence. hit rate 0.35% among 200,000;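 active = inhibition above a set limit, the mean inhibition across all tested compounds plus 3 SD, cut at about 34% in these data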;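 note: 0% = IFN-gamma with DMSO and 100% = IFN-gamma with 300 µM nifuroxazide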
STAT1 act: STAT1 signaling activators, primary screen, cell-based, HTS, luciferase reporter; NIH 3T3 STAT1-luciferase reporter, IFN-gamma, luminescence; 100% = IFN-gamma alone, no compound; activation (% of control), % at 5.5 µM; hit rate 2.6% among 200,000; AID 932, 2007;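 active = activation above the screen-wide mean activation plus 3 SD, cut at about 130% in these data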;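 note: raw ratio to IFN-gamma control signal so 100% means no change and 0% no light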
STAT3 activator: IL-6 driven STAT3 reporter potentiators, primary screen, U3A cells, luciferase, luminescence, MLSCN library. IL-6 STAT3-luciferase reporter; 100% = signal with IL-6 EC80 alone. activation (% of control), % at 5.6 µM. hit rate 0.91% among 190,000;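 active = activation above the screen-wide mean of compound activation plus 3 SD, cut at about 130% in these data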;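 note: 0% = background luminescence of wells with medium and substrate only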
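Test system: human U3A cells carrying STAT3-luciferase construct; control set: IL-6-only wells as 100% reference; timing: compound pre-incubation 1 h before IL-6, then 6 h stimulation at 37 °C; also added: IL-6 stimulus at 33 ng/mL final; evaluation: % activation versus median of IL-6-stimulated wells; detection: reporter luminescence signal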
STAT1 activ conf: STAT1 signaling activators, confirmation, cell-based, HTS, luciferase reporter; shares compounds with STAT1 act; NIH 3T3 STAT1-luciferase reporter, IFN-gamma potentiation, luminescence; 100% = IFN-gamma EC80 alone, no compound; activation (% of control), % at 5.7 µM; hit rate 97% among 1,200;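 active = activation above a set limit carried over from the earlier primary STAT1 screen, cut at about 140% in these data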;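 note: simple ratio to median IFN-gamma plus DMSO wells so 0% means no light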
NFkB act: NF-kB reporter activators, TNF-alpha stimulated, counter-screen for STAT1 activator project, cell-based, HEK293T, luciferase luminescence; activation (% of control), % at 5.7 µM; AID 1306, 2008; 100% = TNF-alpha with vehicle only; hit rate 43% among 1,200; shares compounds with STAT1 act;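 active = activation above the mean of solvent-only control wells plus 3 SD, set per campaign, cut at about 130% in these data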;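 note: TNF-alpha given at a submaximal dose yielding about 80% of full reporter signal; values are well signal over median control so 100% means no change and 0% no light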
STAT3 act 2: STAT3 reporter activation by STAT1 hits, confirmation, counter-screen for STAT1 activator project, U3A cells, luciferase, luminescence | shares compounds with STAT1 act | IL-6; cells lack STAT1; 100 = IL-6 alone, no compound effect | hit rate 46% among 1,200 | AID 1316, 2008 | activation (% of control), % at 5.7 µM;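 active = activation above the solvent-only control well mean plus 3 SD, set per plate batch, cut at about 110% in these data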;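 note: 0% = no luminescence and 100% = median IL-6 plus DMSO wells; higher means more STAT3 reporter activation so hits are non-selective activators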
* hit, by the source's call; nt = not tested or not shown. Only some compounds are listed: those with a hit (about 5.1% of all), similar ones and a draw of the others.

SMILES | STAT3 inh | NF-kB neuron act | APP 5'UTR act | STAT1 inh | STAT1 act | STAT3 activator | STAT1 activ conf | NFkB act | STAT3 act 2
CC1=CC(=C2C(=O)c3ccccc3C2=O)C=C(C)N1Cc1ccco1 | 14.5 | 4.63* | 128.3 | -70.8 | 164.9* | 89.7 | 178.1* | 133.8* | 109.3
Cc1ccc(-n2cnc3cc(NCc4cccs4)ccc32)cc1 | 7.9 | 1.45 | 21.1 | -30.7 | 119.8 | 93.4 | nt | nt | nt
O=C(O)c1ccc(N/N=C/c2ccc(-c3ccccc3)cc2)cc1 | 16.5 | 10.2* | 185.7* | -134.8 | 220.5* | 92.5 | 320.6* | 162.0* | 105.6
O=S(=O)(/C=C/c1ccccc1)NCc1ccccc1Cl | 0.4 | 0.88 | -12.6 | -10.2 | 109.1 | 97.9 | nt | nt | nt
Cc1ccc(NC(=O)Cn2nnc3ccccc32)cc1 | -22.8 | 0.94 | 57.5 | -30.7 | 126.4 | 121.5 | nt | nt | nt
O=C(C1CC(c2ccc(F)cc2)=NO1)N1CCN(c2ccccc2)CC1 (stereo not given) | 4.7 | 1.15 | 0.1 | -1.7 | 101.5 | 100.1 | nt | nt | nt
COc1ccc(C(=O)Nc2cc(C(=O)NCCc3ccccc3)ccc2Cl)cc1 | -8.8 | 1.1 | 30.7 | -8.1 | 107.4 | 107.5 | nt | nt | nt
Cc1nc(Nc2ccccc2)sc1-c1ccccc1 | 14.7 | 8.84* | 187.0* | -104.1 | 193.1* | 89.5 | 242.2* | 130.1 | 106.8
CC(=O)c1ccc(NCC2COc3ccccc3O2)c([N+](=O)[O-])c1 (stereo not given) | -24.1 | 3.14 | 145.1* | -67.0 | 159.3* | 123.7 | 229.2* | 139.6* | 220.0*
COc1cccc(/C=N/NC(=O)c2cc(-c3cccn3C)n[nH]2)c1 | 5.5 | 1 | -1.7 | -0.4 | 100.4 | 99.5 | nt | nt | nt
Cc1ccc(NC(=O)c2ccc(OC(=O)COc3ccc(Cl)cc3C)cc2)cc1 | -8.0 | 1.44 | 87.8 | -66.4 | 159.2* | 104.4 | 167.3* | 127.7 | 118.8*
c1ccc(-c2noc(CCC3CCCC3)n2)cc1 | -2.6 | 2.33 | 11.8 | -15.9 | 112.9 | 104.2 | nt | nt | nt
Cc1ccc(C2=C/C(=C/c3cccnc3)C(=O)O2)c(C)c1 | -2.2 | 1.21 | 20.4 | -5.7 | 105.0 | 104.3 | nt | nt | nt
COC(=O)c1c(NC(=O)CN2CCN(C(=O)c3ccco3)CC2)c2c(C)cccc2n1C | 13.3 | 0.75 | 10.7 | 6.2 | 94.3 | 90.7 | nt | nt | nt
CCOc1ccc2nc(SCC#N)c(C#N)cc2c1 | 24.6 | 1.72 | 18.7 | -71.1 | 165.0* | 82.0 | 165.6* | 111.0 | 86.2
O/N=C/c1ccc(OCc2ccccc2)c(Br)c1 | -7.3 | 6.71* | 131.3 | -69.8 | 162.3* | 108.3 | 188.2* | 131.6 | 123.2*
COC(=O)c1sccc1NC(=O)Nc1cccc(C(C)=O)c1 | 3.6 | 0.88 | -10.7 | -24.2 | 121.1 | 107.5 | nt | nt | nt
O=C(CC(=O)c1ccccc1)Nc1ccc2c(c1)OCCO2 | -0.4 | 3.93* | 129.3 | -64.0 | 158.6* | 105.2 | 191.7* | 131.4 | 117.4*
O=C(Nc1ccc2c(c1)CCC2)c1ccccc1 | 16.0 | 7.98* | 171.7* | -89.2 | 181.2* | 83.7 | 237.2* | 131.7 | 101.7
Cn1c(SCCCC(=O)c2ccc(Br)cc2)nnc1-c1ccncc1 | 15.1 | 0.87 | 7.3 | 6.2 | 94.2 | 88.8 | nt | nt | nt
Cc1nc2sccc2c(=O)n1-c1cccc(Cl)c1 | 7.4 | 0.97 | 1.4 | 9.3 | 91.7 | 98.0 | nt | nt | nt
O=C(Nc1ccn(Cc2ccc(Cl)cc2)n1)c1ccccc1 | -6.6 | 2.53 | 46.5 | -60.0 | 151.4* | 109.7 | 151.8* | 122.0 | 111.6*
c1ccc2c(c1)Cn1c-2nc2ccccc21 | 40.1 | 4.7* | 76.0 | -63.7 | 158.5* | 67.9 | 189.4* | 129.2 | 95.2
Cc1c(-c2nc(N)nc(Nc3ccccc3F)n2)oc2ccccc12 | -12.1 | 5.8* | 176.2* | -105.3 | 198.0* | 113.4 | 232.2* | 140.9* | 113.7*
O=C(NCCc1ccccc1)c1n[nH]c2ccccc12 | 13.2 | 3.35* | 88.0 | -74.4 | 164.3* | 93.1 | 183.9* | 129.8 | 103.5
SMILES | STAT3 inh | NF-kB neuron act | APP 5'UTR act | STAT1 inh | STAT1 act | STAT3 activator | STAT1 activ conf | NFkB act | STAT3 act 2
c1ccc(-c2nc3c(ccc4ccccc43)[nH]2)nc1 | -33.1 | 3.72* | 111.0 | -71.7 | 172.9* | 130.6 | 186.7* | 119.5 | 129.6*
COc1cc(/C=C(\C#N)c2nc3c(s2)CCCC3)ccc1O | -4.7 | 2.74 | 59.8 | -21.8 | 120.0 | 109.4 | nt | nt | nt
O=C(COc1ccc2c(c1)CCC2)N1CCN(c2ccccc2F)CC1 | -1.5 | 1.19 | -6.0 | 3.6 | 96.8 | 104.5 | nt | nt | nt
O=C(O)c1ccccc1C(=O)c1ccc2c(c1)N(Cc1ccc(Cl)c(Cl)c1)C(=O)CO2 | 13.2 | 1.48 | 10.9 | 4.2 | 96.3 | 96.2 | nt | nt | nt
O=c1c2cnn(-c3ccccc3)c2nc(-c2ccco2)n1-c1ccccc1 | 30.1 | 0.45 | 10.7 | -3.6 | 103.3 | 78.4 | nt | nt | nt
COc1cccc(/C=C/C(=O)OCC(=O)Nc2ccc(Cl)cn2)c1 | 1.5 | 0.83 | -11.7 | -0.6 | 98.8 | 101.9 | nt | nt | nt
O=C(c1cc2ccccc2o1)N1CCN(c2ccccc2Cl)CC1 | 7.2 | 1.05 | 10.4 | 2.8 | 97.4 | 97.3 | nt | nt | nt
Cc1ccc(-c2nnc(N)o2)cc1 | 5.4 | 1.15 | 11.3 | -5.5 | 104.6 | 96.5 | nt | nt | nt
COc1ccc(N=Nc2[nH]c3ccc(C)cc3c2O)cc1 | -22.4 | 1.16 | 19.4 | -15.2 | 113.5 | 116.0 | nt | nt | nt
COc1ncccc1-c1nnn(-c2ccc(C)cc2)n1 | nt | 3.72* | 98.5 | -54.3 | 152.3* | nt | 205.2* | 140.8* | 117.2*
Cn1c(=O)c2c(nc(NC(Cc3ccccc3)C(=O)O)n2Cc2ccccc2)n(C)c1=O (stereo not given) | 1.9 | 1 | 6.0 | -2.5 | 102.3 | 101.3 | nt | nt | nt
N=C1/C(=C\c2ccc(OCc3ccccc3)cc2)C(=O)N=C2SC(N3CCCC3)=NN12 | nt | 1.61 | 6.5 | -6.8 | 104.9 | nt | nt | nt | nt
N/C(=N\OC(=O)c1ccccc1Cl)c1ccncc1 | 14.8 | nt | 94.1 | -67.2 | 162.3* | 92.1 | 154.9* | 115.8 | 99.0
Cc1ccsc1C(=O)NNC(=O)C1C2C=CC(C2)C1C(=O)O (stereo not given) | -1.3 | 1.4 | 154.5* | -96.0 | 184.3* | 103.4 | 131.3* | 125.2 | 106.3

Source: PubChem BioAssay
